RORA act: activates the human nuclear receptor RORA; CHO-K1 Gal4-RORA LBD luciferase reporter, luminescence; percent increase over mock-subtracted basal signal; activation, % at 10 µM; 1.5% of 65,000 active;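 active = activation above the mean of all tested compounds plus 3 SD, cut at about 49% in these data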;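 also: 0% = DMSO-treated RORA cells and 100% = added signal equal to DMSO minus mock-transfected cells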
MT1-MMP txn act: activates MT1-MMP transcription; 0.16% of 86,000 active; activation factor at 10 µM; HT1080 MT1-MMP promoter luciferase reporter, luminescence, overnight; hits give high values;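 active = activation factor of at least 2 for MT1-MMP transcription at 10 µM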
Jurkat viability: reduces viability or proliferation of Jurkat cells; Jurkat E6.1 viability, ATP luminescence, 48 h; 1.2% of 56,000 active; inhibition, % at 4 µM;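 active = inhibition above the mean inhibition of all tested compounds plus 3 SD, cut at about 28% in these data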
SF-1 act: activates the human nuclear receptor SF-1. CHO-K1 Gal4-SF-1 LBD luciferase reporter; % increase over DMSO SF-1-specific signal. 1.9% of 65,000 active. Q13285. activation, % at 10 µM;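 active = activation above the mean activation of all tested compounds plus 3 SD, cut at about 50% in these data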
Target sequence (Q13285 whole entry, looked up, the tested form may be a part): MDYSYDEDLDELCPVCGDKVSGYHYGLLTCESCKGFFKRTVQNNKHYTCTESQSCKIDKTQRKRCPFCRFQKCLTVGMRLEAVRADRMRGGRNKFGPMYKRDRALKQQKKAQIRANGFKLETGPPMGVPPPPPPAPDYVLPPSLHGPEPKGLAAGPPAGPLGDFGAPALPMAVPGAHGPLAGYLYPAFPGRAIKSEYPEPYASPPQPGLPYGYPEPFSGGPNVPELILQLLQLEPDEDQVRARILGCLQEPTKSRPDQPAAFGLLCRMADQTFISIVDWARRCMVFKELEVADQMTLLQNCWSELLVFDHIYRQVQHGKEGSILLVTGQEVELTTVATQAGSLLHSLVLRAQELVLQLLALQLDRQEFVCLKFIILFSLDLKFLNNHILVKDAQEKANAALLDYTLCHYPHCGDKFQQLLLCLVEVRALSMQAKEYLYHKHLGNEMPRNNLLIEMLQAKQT
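Test system: transient Gal4-SF-1 LBD reporter, CHO-K1; Amount: 4,000 CHO-K1 cells per well; Doses: 10 µM only; Timing: compound exposure 20 h at 37 °C; Signal: luciferase light emission; Read-out basis: percent activation relative to DMSO median and mock-transfected background; Control set: DMSO negative control and −SF1 background wells; Replicates: one test per compound.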
HEK293 NFkB inh: lowers PMA/ionomycin-induced NF-kB signal in HEK293 cells; HEK-293 NF-kB luciferase reporter, luminescence; inhibition, % at 3 µM; 0.21% of 62,000 active;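 active = inhibition above the mean of all tested compounds plus 3 SD, cut at about 40% in these data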;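 also: 0% = stimulated DMSO wells and 100% = 10 µM reference inhibitor 5653914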
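Signal: luciferase luminescence; Material: HEK-293 cells with stable firefly luciferase reporter driven by four HIV NF-kB elements; Probe or stimulus: PMA with ionomycin; Replication: tested once; Times: 1 h compound pretreatment, then 16 h stimulation at 37 °C, 5% CO2; Benchmarks: DMSO and 10 µM reference inhibitor; Evaluation: per-plate % inhibition versus controls.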
Active calls of the source: *. Rows were chosen to be rich in hits. Some 2.9% of all compounds tested hit in one or more screens of this group.

How did Cc1nc2cc(NC(=O)N3c4ccccc4CC3C)ccc2o1 (centres undefined) do in these assays?
RORA act: 41; MT1-MMP txn act: 1.3; Jurkat viability: 4; SF-1 act: 79*; HEK293 NFkB inh: -40

How did COc1ccccc1C1CC(c2ccccc2)Nc2ncnn21 (centres undefined) do in these assays?
RORA act: 9; MT1-MMP txn act: 1.2; Jurkat viability: 5; SF-1 act: 5; HEK293 NFkB inh: 0

Results for Cc1ccc(-n2c(C)nc3oc4ccccc4c(=O)c3c2=O)cc1 ?
RORA act: 68*; MT1-MMP txn act: 2.2*; Jurkat viability: 1; SF-1 act: 18; HEK293 NFkB inh: 10

How did COc1ccc(-c2cc(C(F)(F)F)nc(S(C)(=O)=O)n2)cc1 do in these assays?
MT1-MMP txn act: 1

What do the screens show for `Cc1ccc(C)c(N2CCN(C(=O)c3ccc(CS(=O)(=O)c4ccccc4C)o3)CC2)c1`?
RORA act: 2; MT1-MMP txn act: 1; Jurkat viability: 40*; SF-1 act: -3; HEK293 NFkB inh: 29

What do the screens show for `Nc1nc2sc3c(c2c(=O)s1)CCCC3`?
RORA act: 11; MT1-MMP txn act: 1.3; Jurkat viability: -4; SF-1 act: 56*; HEK293 NFkB inh: 3

What do the screens show for `Cc1cc(=O)oc2cc(OCC(=O)N3c4ccccc4CC3C)ccc12` (centres undefined)?
RORA act: -7; MT1-MMP txn act: 1.1; Jurkat viability: 72*; SF-1 act: 9; HEK293 NFkB inh: 24

How did Clc1cccc(Nc2ncnc3c2cnn3-c2ccccc2)c1 do in these assays?
RORA act: 29; MT1-MMP txn act: 1; Jurkat viability: 2; SF-1 act: 45; HEK293 NFkB inh: 8

Results for Cc1cc(Nc2ccccc2C(=O)O)nc2nc3ccccc3c(=O)n12 ?
RORA act: -1; MT1-MMP txn act: 1.4; Jurkat viability: 2; SF-1 act: -6; HEK293 NFkB inh: 16

What do the screens show for `CCOc1ccc(-c2nnc(-c3cccs3)o2)cc1OCC`?
RORA act: 53*; MT1-MMP txn act: 1.4; Jurkat viability: -3; SF-1 act: 17; HEK293 NFkB inh: 1

How did CC(Nc1cc(=O)n(C)c(=O)n1C)c1ccccc1 (centres undefined) do in these assays?
RORA act: 17; MT1-MMP txn act: 1.2; Jurkat viability: -4; SF-1 act: 9; HEK293 NFkB inh: 10

How did CCCc1cc(C(=O)NC2CCCC2)no1 do in these assays?
RORA act: 61*; MT1-MMP txn act: 1.6; Jurkat viability: -7; SF-1 act: 29; HEK293 NFkB inh: -13

How did COC(=O)c1[nH]c2c(c1C)C(=O)CCC2 do in these assays?
RORA act: -32; MT1-MMP txn act: 1.1; Jurkat viability: 4; SF-1 act: 1; HEK293 NFkB inh: 14

What do the screens show for `CC(=O)N=c1c(C#N)cc2c(=O)n3cccc(C)c3nc2n1CC(C)C`?
RORA act: 2; MT1-MMP txn act: 1.2; Jurkat viability: -4; SF-1 act: -14; HEK293 NFkB inh: 3

How did Cc1ccc(C2/C(=C(\O)c3cnn(-c4ccccc4)c3C)C(=O)C(=O)N2CCN(C)C)o1 (centres undefined) do in these assays?
RORA act: 9; MT1-MMP txn act: 1.8; SF-1 act: 53*

What do the screens show for `COC(=O)[C@H](Cc1ccccc1)NC(=O)[C@H]1C[C@@H]1[C@H](NC(=O)OCc1ccccc1)c1ccccc1`?
MT1-MMP txn act: 1.2

How did Nc1c(C(=O)Nc2ccc3c(c2)OCCO3)nnn1CCc1ccccc1 do in these assays?
RORA act: 142*; MT1-MMP txn act: 1.1; Jurkat viability: 80*; SF-1 act: 92*; HEK293 NFkB inh: 16

Results for COc1ccc(N(CC(=O)Nc2cc(C)ccc2OC)S(=O)(=O)c2c(C)noc2C)cc1 ?
RORA act: 24; MT1-MMP txn act: 1.2; Jurkat viability: 20; SF-1 act: 54*; HEK293 NFkB inh: 6

How did CC(=O)c1cccc(NC(=O)c2cnn3ccccc23)c1 do in these assays?
RORA act: 9; MT1-MMP txn act: 1; Jurkat viability: -8; SF-1 act: 67*; HEK293 NFkB inh: -11

What do the screens show for `CCN(CC)C(=O)Oc1ccc2c(=O)c(-c3ccc(OC)cc3)coc2c1`?
RORA act: 69*; MT1-MMP txn act: 1.3; Jurkat viability: 17; SF-1 act: 71*; HEK293 NFkB inh: -17

Results for Cc1ccc(/C=c2/sc3n(c2=O)CCCN=3)o1 ?
MT1-MMP txn act: 1.7

How did CCCCNC(=O)c1cc(-c2ccc(OC)cc2)on1 do in these assays?
RORA act: 59*; SF-1 act: 47; HEK293 NFkB inh: -12

What do the screens show for `Cn1c2ccccc2c2nn(-c3ccccc3)c(=O)cc21`?
RORA act: -3; MT1-MMP txn act: 0.9; SF-1 act: 2

What do the screens show for `Cc1nc(C)c2c(=O)cc(-c3ccccc3)[nH]c2n1`?
RORA act: 34; MT1-MMP txn act: 0.7; Jurkat viability: 54*; SF-1 act: 38; HEK293 NFkB inh: 24

Results for Cc1ccc(-n2ncc3c(=O)n(-c4ccc(C)c(C)c4)c(C)nc32)cc1 ?
RORA act: 0; MT1-MMP txn act: 1.2; Jurkat viability: 3; SF-1 act: 7; HEK293 NFkB inh: 14

What do the screens show for `Cc1ccccc1-n1nnnc1SCc1csc(-c2ccccc2)n1`?
RORA act: -8; MT1-MMP txn act: 1.1; Jurkat viability: 4; SF-1 act: 5; HEK293 NFkB inh: 16

What do the screens show for `Cc1cc(NO)nc(-c2ccc(Br)cc2)n1`?
RORA act: 59*; MT1-MMP txn act: 1.7; Jurkat viability: 34*; SF-1 act: 64*; HEK293 NFkB inh: -20

Results for COc1ccc(OC)c(C2C(C#N)=C(N)Oc3cc(N)ccc32)c1 (centres undefined) ?
RORA act: -23; MT1-MMP txn act: 1; Jurkat viability: -1; SF-1 act: 8; HEK293 NFkB inh: 15

What do the screens show for `Cc1cc(NC(=O)CSc2nnc(C3CC3)n2C)no1`?
RORA act: -15; MT1-MMP txn act: 1.2; Jurkat viability: 2; SF-1 act: 0; HEK293 NFkB inh: 6

Results for O=C(Nc1nc2ccccc2s1)c1ccc(Cl)s1 ?
RORA act: 34; MT1-MMP txn act: 1; Jurkat viability: 4; SF-1 act: 98*; HEK293 NFkB inh: -78

What do the screens show for `CCCCNc1ncnc2c1cnn2-c1ccccc1`?
RORA act: 63*; MT1-MMP txn act: 0.7; Jurkat viability: 90*; SF-1 act: 40; HEK293 NFkB inh: -27

Results for CCN(CC)c1ccc(NC(=O)c2ccccc2F)cc1 ?
RORA act: 70*; MT1-MMP txn act: 0.6; Jurkat viability: 57*; SF-1 act: 74*; HEK293 NFkB inh: -28

What do the screens show for `O=C(CCc1ccccc1)Nc1ccc2c(c1)OCCO2`?
MT1-MMP txn act: 1.2

How did O=S(=O)(c1cccs1)N1CCCc2ccccc21 do in these assays?
RORA act: 17; MT1-MMP txn act: 1.1; Jurkat viability: 4; SF-1 act: -10; HEK293 NFkB inh: 6
